# In ChEMBL document CHEMBL1138975, “Design and synthesis of 4-substituted-8-(2-phenyl-cyclohexyl)-2,8-diaza-spiro[4.5]decan-1-one as a novel class of GlyT1 inhibitors: achieving selectivity against the mu opioid and nociceptin/orphanin FQ peptide (NOP) receptors” (Bioorg Med Chem Lett, 2006):
# Key:
# [1] = molecular target: T1, Sodium- and chloride-dependent glycine transporter 1 (Homo sapiens, UniProt P48067); experiment: Inhibition of [3H]glycine uptake at GlyT1
# T1 sequence (P48067 whole entry): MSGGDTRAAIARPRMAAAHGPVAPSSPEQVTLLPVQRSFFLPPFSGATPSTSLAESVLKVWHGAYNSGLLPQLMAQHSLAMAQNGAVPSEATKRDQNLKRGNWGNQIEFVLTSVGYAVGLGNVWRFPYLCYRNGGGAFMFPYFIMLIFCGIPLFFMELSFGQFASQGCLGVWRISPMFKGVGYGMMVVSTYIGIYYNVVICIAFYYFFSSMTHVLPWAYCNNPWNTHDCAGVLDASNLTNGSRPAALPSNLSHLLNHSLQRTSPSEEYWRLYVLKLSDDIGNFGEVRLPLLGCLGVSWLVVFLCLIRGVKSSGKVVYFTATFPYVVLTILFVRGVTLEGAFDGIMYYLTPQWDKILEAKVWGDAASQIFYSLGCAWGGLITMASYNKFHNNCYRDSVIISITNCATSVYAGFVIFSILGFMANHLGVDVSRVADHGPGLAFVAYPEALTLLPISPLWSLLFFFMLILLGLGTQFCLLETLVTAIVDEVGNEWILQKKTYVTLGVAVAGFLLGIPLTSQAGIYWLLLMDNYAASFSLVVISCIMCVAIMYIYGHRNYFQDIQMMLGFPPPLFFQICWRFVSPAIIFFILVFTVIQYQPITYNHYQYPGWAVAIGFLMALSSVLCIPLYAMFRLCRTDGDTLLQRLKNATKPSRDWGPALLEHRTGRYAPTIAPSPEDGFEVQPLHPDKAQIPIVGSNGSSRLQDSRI
# [2] = molecular target: T2, Sodium- and chloride-dependent glycine transporter 2 (Homo sapiens, UniProt Q9Y345); experiment: Inhibition of [3H]glycine uptake at GlyT2
# T2 sequence (Q9Y345 whole entry): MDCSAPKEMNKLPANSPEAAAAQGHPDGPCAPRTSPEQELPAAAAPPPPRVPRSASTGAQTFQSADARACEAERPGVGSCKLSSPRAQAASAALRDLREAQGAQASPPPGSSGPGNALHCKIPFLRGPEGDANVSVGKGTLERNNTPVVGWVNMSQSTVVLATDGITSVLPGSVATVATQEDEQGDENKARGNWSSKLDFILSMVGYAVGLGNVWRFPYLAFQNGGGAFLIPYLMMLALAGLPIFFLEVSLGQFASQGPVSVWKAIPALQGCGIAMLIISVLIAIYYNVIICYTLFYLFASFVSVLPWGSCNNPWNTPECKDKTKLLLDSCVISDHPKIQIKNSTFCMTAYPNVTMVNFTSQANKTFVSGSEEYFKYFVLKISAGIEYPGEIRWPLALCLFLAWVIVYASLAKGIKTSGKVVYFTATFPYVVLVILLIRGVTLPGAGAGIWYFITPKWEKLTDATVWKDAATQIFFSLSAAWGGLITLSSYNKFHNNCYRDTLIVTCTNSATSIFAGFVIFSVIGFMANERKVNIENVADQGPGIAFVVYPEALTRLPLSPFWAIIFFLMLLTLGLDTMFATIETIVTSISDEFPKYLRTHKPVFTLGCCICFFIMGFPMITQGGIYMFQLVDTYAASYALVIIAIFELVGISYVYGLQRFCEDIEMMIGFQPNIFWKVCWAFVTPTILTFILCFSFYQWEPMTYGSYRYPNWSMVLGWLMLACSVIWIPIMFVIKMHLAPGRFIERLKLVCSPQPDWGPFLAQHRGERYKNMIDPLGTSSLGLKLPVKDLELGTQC
# Nociceptin receptor = Nociceptin receptor (Homo sapiens, UniProt P41146); experiment: Displacement of [3H]NOP from human NOP receptor expressed in HEK293 cells; type: cell-based
# Summary of the method: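 Radioligand binding using membranes from HEK293 cells stably (permanently) transfected with human NOP receptor; displacement of [3H]-NOP measured.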
# Nociceptin receptor, sequence (P41146 whole entry): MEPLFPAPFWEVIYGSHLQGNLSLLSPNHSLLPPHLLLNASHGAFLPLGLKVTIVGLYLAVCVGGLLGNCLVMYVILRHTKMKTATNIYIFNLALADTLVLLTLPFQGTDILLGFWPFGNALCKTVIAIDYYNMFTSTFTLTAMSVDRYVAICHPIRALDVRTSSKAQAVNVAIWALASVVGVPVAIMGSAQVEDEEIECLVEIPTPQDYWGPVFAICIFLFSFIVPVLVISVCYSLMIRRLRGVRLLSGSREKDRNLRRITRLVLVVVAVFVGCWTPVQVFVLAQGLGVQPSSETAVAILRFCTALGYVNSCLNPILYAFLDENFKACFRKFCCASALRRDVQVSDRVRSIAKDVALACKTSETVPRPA
Structure (SMILES),EC50 [1] [µM],EC50 [2] [µM],IC50 (Nociceptin receptor) [µM]
O=C1NC[C@H](c2ccccc2)C12CCN([C@@H]1CCCC[C@@H]1c1ccccc1)CC2,2.88,,
O=C1NCC(c2ccccc2)C12CCN(C1CCCCC1c1ccccc1)CC2 (stereo unspecified),0.232,25,> 10
O=C1NC[C@@H](c2ccccc2)C12CCN([C@H]1CCCC[C@H]1c1ccccc1)CC2,0.246,39.6,> 10
O=C1NC[C@@H](c2ccccc2)C12CCN([C@@H]1CCCC[C@@H]1c1ccccc1)CC2,2.83,,
O=C1NC[C@H](c2ccccc2)C12CCN([C@H]1CCCC[C@H]1c1ccccc1)CC2,0.061,,> 10
"O=C1NCC(c2ccc(Cl)c(Cl)c2)C12CCN(C1CCCCC1c1ccc(F)cc1)CC2 (single isomer, unassigned; diastereomer 1)",0.27,,
"O=C1NCC(c2ccccc2)C12CCN(C1CCCCC1c1ccc(F)cc1)CC2 (single isomer, unassigned; diastereomer 1)",0.167,,
"COc1ccc(C2CNC(=O)C23CCN(C2CCCCC2c2ccc(C)cc2)CC3)cc1 (single isomer, unassigned; diastereomer 1)",1.13,,
"O=C1NCC(c2ccc(Cl)c(Cl)c2)C12CCN(C1CCCCC1c1ccc(F)cc1)CC2 (single isomer, unassigned; diastereomer 2)",2.19,,
"O=C1NCC(c2ccccc2)C12CCN(C1CCCCC1c1ccc(F)cc1)CC2 (single isomer, unassigned; diastereomer 2)",0.048,,
"COc1ccc(C2CNC(=O)C23CCN(C2CCCCC2c2ccc(C)cc2)CC3)cc1 (single isomer, unassigned; diastereomer 2)",16.6,,

# Second part, led by results:
EC50 [1] [µM],EC50 [2] [µM],Structure (SMILES),IC50 (Nociceptin receptor) [µM]
1.3,8.36,O=C1NC[C@H](c2ccc(F)cc2)C12CCN([C@H]1CCCC[C@H]1c1ccc(F)cc1)CC2,
0.113,,COc1ccc(C2CNC(=O)C23CCN(C2CCCCC2c2ccc(F)cc2)CC3)cc1 (stereo unspecified),
0.036,39.9,O=C1NC[C@H](c2ccc(F)cc2)C12CCN([C@@H]1CCCC[C@@H]1c1ccc(F)cc1)CC2,> 10
0.043,16.7,O=C1NC[C@@H](c2ccc(F)cc2)C12CCN([C@@H]1CCCC[C@@H]1c1ccc(F)cc1)CC2,> 10
1.06,> 30,O=C1NC[C@@H](c2ccc(F)cc2)C12CCN([C@H]1CCCC[C@H]1c1ccc(F)cc1)CC2,
2.33,,"O=C1NCC(c2ccc(F)cc2)C12CCN(C1CCCCC1c1ccc(C(F)(F)F)cc1)CC2 (single isomer, unassigned; diastereomer 1)",
0.953,,"O=C1NCC(c2ccc(F)cc2)C12CCN(C1CCCCC1c1ccc(C(F)(F)F)cc1)CC2 (single isomer, unassigned; diastereomer 2)",
0.129,,"O=C1NCC(c2ccc(F)cc2)C12CCN(C1CCCCC1c1ccc(C(F)(F)F)cc1)CC2 (single isomer, unassigned; diastereomer 3)",
0.091,,O=C1NCC(c2ccc(F)cc2)C12CCN(C1CCCCC1c1ccc(C(F)(F)F)cc1)CC2 (stereo in doubt),
